According to ChEMBL document CHEMBL3872233, “Topical Treatment of Leishmania tropica Infection Using (-)-α-Bisabolol Ointment in a Hamster Model: Effectiveness and Safety Assessment” (J Nat Prod, 2016):
Calls of active or inactive are those of the source. The calls are words filed in the database; no cut-off is given here.

Legend:
[1] = system: Leishmania tropica; test: (§1) Antileishmanial activity against Leishmania tropica MHOM/MA/1988/LEM1314 promastigotes infected in Syrian hamster assessed as reduction in parasite load in foodpad skin at 200 mg administered once daily through oral gavage for 3 weeks starting at week 7 post infection measured 1 week post last dose by qPCR analysis relative to control; type: functional; set-up: scale not given: the % may be the effect or the level left
How it was run: (§2)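 Hamsters were infected in the footpad and treated daily for 21 days from week 7 post-infection, n = 10/group, and sacrificed 1 week after the last dose. Footpad skin, liver and spleen DNA was assayed by L. tropica-specific TaqMan qPCR (chromosome 29 target), in triplicate with 50 ng DNA per 25 μL reaction. Load was interpolated from Ct on a calibration curve of promastigote DNA, relative to base-ointment controls.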

[2] = system: Leishmania tropica; test: as §1, with “5 %” for “200 mg”, “tropically on footpad” for “through oral gavage”; type: functional; set-up: scale not given: the % may be the effect or the level left; how it was run: as §2
[3] = system: Syrian golden hamster; test: Toxicity in Syrian hamster assessed as pain at 500 mg/kg, po or 5 % administered tropically on footpad for 28 days; type: organism-based, Mesocricetus auratus; conditions: in vivo, 672 h
[4] = system: Syrian golden hamster; test: Toxicity in Syrian hamster assessed as footpad edema at 500 mg/kg, po or 5 % administered tropically on footpad for 28 days; type: organism-based, Mesocricetus auratus; conditions: in vivo, 672 h
[5] = system: Syrian golden hamster; test: Toxicity in Syrian hamster assessed as redness at 500 mg/kg, po or 5 % administered tropically on footpad for 28 days; type: organism-based, Mesocricetus auratus; conditions: in vivo, 672 h
[6] = system: Syrian golden hamster; test: Toxicity in Syrian hamster assessed as mean serum AST levels at 5 % administered tropically on footpad for 28 days (reference value: 83.4 +/- 4.2 U/L); type: organism-based, Mesocricetus auratus; conditions: in vivo, topical_or_ocular, 672 h
[7] = system: Syrian golden hamster; test: Toxicity in Syrian hamster assessed as mean serum AST levels at 500 mg/kg administered through oral gavage for 28 days (reference value: 83.4 +/- 4.2 U/L); type: organism-based, Mesocricetus auratus; conditions: in vivo, 672 h
[8] = system: Syrian golden hamster; test: Toxicity in Syrian hamster infected with Leishmania tropica MHOM/MA/1988/LEM1314 promastigotes assessed as mean serum AST levels at 200 mg/kg administered through oral gavage for 3 weeks starting at week 7 post infection measured 1 week post last dose (reference value: 77.1 +/- 0.9 U/L); type: organism-based, Mesocricetus auratus; conditions: in vivo, 168 h
[9] = system: Syrian golden hamster; test: Toxicity in Syrian hamster infected with Leishmania tropica MHOM/MA/1988/LEM1314 promastigotes assessed as mean serum AST levels at 5 % administered tropically on footpad for 3 weeks starting at week 7 post infection measured 1 week post last dose (reference value: 77.1 +/- 0.9 U/L); type: organism-based, Mesocricetus auratus; conditions: in vivo, topical_or_ocular, 168 h
[10] = system: Syrian golden hamster; test: Toxicity in Syrian hamster infected with Leishmania tropica MHOM/MA/1988/LEM1314 promastigotes assessed as mean serum ALT levels at 5 % administered tropically on footpad for 3 weeks starting at week 7 post infection measured 1 week post last dose (reference value: 81.6 +/- 4.9 U/L); type: organism-based, Mesocricetus auratus; conditions: in vivo, topical_or_ocular, 168 h
[11] = system: Syrian golden hamster; test: Toxicity in Syrian hamster assessed as mean serum creatinine levels at 500 mg/kg administered through oral gavage for 28 days (reference value: 0.21 +/- 0.2 mg/dl); type: organism-based, Mesocricetus auratus; conditions: in vivo, 672 h
[12] = system: Syrian golden hamster; test: Toxicity in Syrian hamster infected with Leishmania tropica MHOM/MA/1988/LEM1314 promastigotes assessed as mean serum creatinine levels at 1 % administered tropically on footpad for 3 weeks starting at week 7 post infection measured 1 week post last dose (reference value: 0.19 mg/dl); type: organism-based, Mesocricetus auratus; conditions: in vivo, topical_or_ocular, 168 h
[13] = system: Syrian golden hamster; test: Toxicity in Syrian hamster assessed as mean serum ALP levels at 500 mg/kg administered through oral gavage for 28 days (reference value: 14.4 +/- 2 U/L); type: organism-based, Mesocricetus auratus; conditions: in vivo, 672 h
[14] = system: Syrian golden hamster; test: Toxicity in Syrian hamster assessed as urea levels at 500 mg/kg administered through oral gavage for 28 days (reference value: 33.2 +/- 2.8 mg/dl); type: organism-based, Mesocricetus auratus; conditions: in vivo, 672 h
[15] = system: Syrian golden hamster; test: Toxicity in Syrian hamster infected with Leishmania tropica MHOM/MA/1988/LEM1314 promastigotes assessed as urea levels at 200 mg/kg administered through oral gavage for 3 weeks starting at week 7 post infection measured 1 week post last dose (reference value: 32.5 +/- 0.8 mg/dl); type: organism-based, Mesocricetus auratus; conditions: in vivo, 168 h
[16] = system: Syrian golden hamster; test: Toxicity in Syrian hamster infected with Leishmania tropica MHOM/MA/1988/LEM1314 promastigotes assessed as urea levels at 2.5 % administered tropically on footpad for 3 weeks starting at week 7 post infection measured 1 week post last dose (reference value: 32.5 +/- 0.8 mg/dl); type: organism-based, Mesocricetus auratus; conditions: in vivo, topical_or_ocular, 168 h
[17] = system: Syrian golden hamster; test: Toxicity in Syrian hamster assessed as spleen weight at 5 % administered tropically on footpad for 28 days (reference value: 179.4 +/- 19.8 mg); type: organism-based, Mesocricetus auratus; conditions: in vivo, topical_or_ocular, 672 h
[18] = system: Syrian golden hamster; test: Toxicity in Syrian hamster infected with Leishmania tropica MHOM/MA/1988/LEM1314 promastigotes assessed as spleen weight at 200 mg/kg administered through oral gavage for 3 weeks starting at week 7 post infection measured 1 week post last dose (reference value: 178.8 +/- 1.2 mg); type: organism-based, Mesocricetus auratus; conditions: in vivo, 168 h
[19] = system: Syrian golden hamster; test: Toxicity in Syrian hamster infected with Leishmania tropica MHOM/MA/1988/LEM1314 promastigotes assessed as liver weight at 200 mg/kg administered through oral gavage for 3 weeks starting at week 7 post infection measured 1 week post last dose (reference value: 3.3 +/- 0.2 g); type: organism-based, Mesocricetus auratus; conditions: in vivo
How it was run: (§3)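 Infected hamsters were treated daily for 21 days from week 7 post-infection (ointment 1–5%, 200 mg/kg gavage, or intralesional meglumine antimoniate 2 mg SbV/kg). Clinical signs and body weight were monitored during treatment and a 7-day follow-up. After sacrifice, liver and spleen were weighed and serum ALP, ALT, creatinine, urea and AST were measured with kits, compared with untreated infected animals.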

[20] = system: Syrian golden hamster; test: Toxicity in Syrian hamster infected with Leishmania tropica MHOM/MA/1988/LEM1314 promastigotes assessed as liver weight at 5 % administered tropically on footpad for 3 weeks starting at week 7 post infection measured 1 week post last dose (reference value: 3.3 +/- 0.2 g); type: organism-based, Mesocricetus auratus; conditions: in vivo, topical_or_ocular, 168 h; how it was run: as §3
[21] = system: Syrian golden hamster; test: Toxicity in Syrian hamster infected with Leishmania tropica MHOM/MA/1988/LEM1314 promastigotes assessed as stress at 200 mg/kg administered through oral gavage for 3 weeks starting at week 7 post infection measured during compound dosing or measured 1 week post last dose; type: organism-based, Mesocricetus auratus; conditions: in vivo, 168 h
How it was run: (§4)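 Infected hamsters (footpad, 3 × 10^7 promastigotes) were gavaged daily for 21 days from week 7 post-infection at 200 mg/kg in olive oil, n=10.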

[22] = system: Syrian golden hamster; test: Toxicity in Syrian hamster infected with Leishmania tropica MHOM/MA/1988/LEM1314 promastigotes assessed as pain at 200 mg/kg administered through oral gavage for 3 weeks starting at week 7 post infection measured during compound dosing or measured 1 week post last dose; type: organism-based, Mesocricetus auratus; conditions: in vivo, 168 h; how it was run: as §4
[23] = system: Syrian golden hamster; test: Toxicity in Syrian hamster infected with Leishmania tropica MHOM/MA/1988/LEM1314 promastigotes assessed as change in body weight at 200 mg/kg administered through oral gavage for 3 weeks starting at week 7 post infection measured during compound dosing or measured 1 week post last dose; type: organism-based, Mesocricetus auratus; conditions: in vivo, 168 h; how it was run: as §3
[24] = system: Leishmania tropica; test: as §1, with “liver” for “foodpad skin”, “5 %” for “200 mg”, “tropically on footpad” for “through oral gavage”; type: functional, tissue-based; how it was run: as §2
[25] = system: Leishmania tropica; test: as §1, with “spleen” for “foodpad skin”, “1 %” for “200 mg”, “tropically on footpad” for “through oral gavage”; type: functional; how it was run: as §2
[26] = system: Leishmania tropica; test: as §1, with “spleen” for “foodpad skin”, “5 %” for “200 mg”, “tropically on footpad” for “through oral gavage”; type: functional; how it was run: as §2

SMILES: CC(C)=CCC[C@](C)(O)[C@@H]1CC=C(C)CC1 [LEVOMENOL]
- Activity [1]: 74%
- Activity [2]: 82%
- Activity [3]: Non-Toxic
- Activity [4]: Non-Toxic
- Activity [5]: Non-Toxic
- Activity [6]: 83.4 U/L
- Activity [7]: 82.2 U/L
- Activity [8]: 77.9 U/L
- Activity [9]: 73 U/L
- Activity [10]: 81.8 U/L
- Activity [11]: 0.19 mg/dL
- Activity [12]: 0.22 mg/dL
- Activity [13]: 14.7 U/L
- Activity [14]: 33.7 mg/dL
- Activity [15]: 34.4 mg/dL
- Activity [16]: 33.6 mg/dL
- Activity [17]: 180.2 mg
- Activity [18]: 177.3 mg
- Activity [19]: 3 g
- Activity [20]: 3.2 g
- Activity [21]: Non-Toxic
- Activity [22]: Non-Toxic
- Activity [23]: Non-Toxic
- Activity [24]: Active
- Activity [25]: Active
- Activity [26]: Active
